Assay results reported in ChEMBL document CHEMBL1138407, “Bioactive bibenzyl derivatives and fluorenones from Dendrobium nobile” (J Nat Prod, 2007).
Activity calls are given as the source filed them. The rule behind the calls is not given here.

What was measured:
[1] = tested on: Radical scavenging activity; experiment: Antioxidant activity assessed by DPPH radical scavenging assay; type: functional
In short: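 Test samples at several concentrations in EtOH mixed 1:1 by volume with a 200 μM DPPH solution in EtOH. After 1 min shaking, incubated 30 min at room temperature in the dark, then A517 read. Sample-only wells without DPPH corrected for colour. Done in triplicate, reported as mean ± SD. IC50 is the sample concentration scavenging 50% of DPPH.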

[2] = Antioxidant activity assessed by ORAC assay; type: functional
In short: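 Samples at several concentrations combined with potassium phosphate buffer (7.5 mM as added) and sodium fluorescein probe (63 nM as added), then preincubated 5 min at 37 °C. Reaction started with AAPH (12.8 mM as added). Fluorescence (ex 485/em 538 nm) read every 2 min until decay neared zero. Trolox standard. Done in triplicate, reported as mean ± SD in μmol Trolox equivalents per μmol sample.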

[3] = Cytotoxicity against murine RAW 264.7 cells by MTT assay; type: cell-based; conditions: mouse
In short: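 MTT viability measured in RAW 264.7 cultures from the LPS/IFN-γ-stimulated NO assay, in duplicate, to flag cytotoxic concentration ranges.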

RAW = experiment: Inhibition of LPS and IFN-gamma-activated NO production in murine RAW 264.7 cells; conditions: Mus musculus

| SMILES | IC50 [1] [µM] | Activity [2] | Activity [3] | IC50 (RAW) [µM] |
| --- | --- | --- | --- | --- |
| COc1cccc(CCc2cc(O)c(O)c(OC)c2)c1 | 40.3 |  |  |  |
| COc1cc(CCc2cc(OC)c(OC)c(OC)c2)ccc1O | 21.8 | Active | Toxic |  |
| COc1cc(O)cc2c1-c1c(O)ccc(O)c1C2=O | 16.2 | Active |  | 13.4 |
| COc1ccc(CCc2cc(OC)c(O)c(OC)c2)cc1OC | 14 | Active | Toxic |  |
| COc1ccc(CCc2cc(OC)c(OC)c(OC)c2)cc1OC | > 200 | inactive |  | 48.2 |
| O=C1O[C@H]([C@@H](O)CO)C(O)=C1O [ASCORBIC ACID] | 18 |  |  |  |
| Cc1cc(C(C)(C)C)c(O)c(C(C)(C)C)c1 [BUTYLATED HYDROXYTOLUENE] | 90.9 |  |  |  |
| COc1cc(O)cc(CCc2ccc(O)c(OC)c2)c1 [GIGANTOL] | 56.4 | Active |  | 32.9 |
| COc1cc(CCc2cc(OC)c(O)c(OC)c2)ccc1O [MOSCATILIN] | 14.5 | Active |  | 36.8 |
| COc1cc(CC(O)c2cc(OC)c(O)c(OC)c2)ccc1O (stereo not given) [NOBILIN D] | 19.9 | Active |  | 15.3 |
| COc1cccc(CCc2cc(OC)c(O)c3c2C(Cc2cccc(OC)c2)c2cc(O)c(O)c(OC)c2O3)c1 (stereo not given) [NOBILIN E] | 21 |  |  | 19.2 |
| COc1cc(O)cc2c1-c1ccc(O)cc1C2=O [NOBILONE] | > 200 | Active |  | 38.1 |
| Oc1ccc(/C=C/c2cc(O)cc(O)c2)cc1 [RESVERATROL] |  |  |  | 23.5 |
